MC4R antagonist: MC4R antagonists of cAMP signaling, primary screen, cell-based, TR-FRET, antagonist arm of biased-ligand search. Melanocortin receptor 4 (Homo sapiens), P32245. inhibition, % at 6.5 µM. AID 540295, 2011. 360,000 compounds, 0.48% hits. MC4R-expressing cells, MTII-stimulated cAMP, LANCE TR-FRET;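 active = inhibition above its plate's cutoff, the mean of tested wells on that plate plus 3 SD, cut at about 29% in these data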;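 also: 0% = Melanotan II alone and 100% = Melanotan II plus saturating MCL0020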
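System: U2OS cells stably expressing human melanocortin 4 receptor (MC4R). Reagent: Melanotan II challenge after compound preincubation. Doses: 6.5 µM. Times: 30-min compound, 1-h challenge, 1-h detection, room temperature. Measured by: TR-FRET with Eu-cAMP and labeled anti-cAMP, 671 nm. Replicates: singlicate.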
MC4R ag barr: MC4R agonists recruiting beta-arrestin, primary screen, cell-based, luminescence, agonist arm of biased-ligand search; 360,000 compounds, 0.98% hits; activation, % at 8.9 µM; Melanocortin receptor 4 (Homo sapiens), P32245; U2OS MC4R beta-arrestin complementation; percent of melanotan II response, DMSO zero;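 active = activation above a per-plate cutoff, the mean activation of sample wells on that plate plus 3 SD, cut at about 8% in these data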
EP2 antag: human EP2 receptor antagonists, primary screen, TR-FRET cAMP, C6 glioma cells | inhibition, % at 25 µM | Prostaglandin E2 receptor EP2 subtype (Homo sapiens), P43116 | C6 glioma cells expressing human EP2; cells stimulated with saturating PGE2 | 260,000 compounds, 0.52% hits;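 active = percent inhibition above 40 after rounding to a whole number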;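 also: rat C6 glioma host cells with rolipram phosphodiesterase inhibitor present; the protocol text gives 20 µM as final concentration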
EP2 mod: EP2 receptor modulators, cAMP readout, primary screen, cell-based, HTRF cAMP, PGE2 stimulation; induction, % at 25 µM; 260,000 compounds, 0.83% hits; AID 940, 2007; EP2-expressing cells, cAMP HTRF FRET, PGE2 co-stimulation;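 active = compounds whose cAMP rise, as percent of the full-agonist control response, exceeds 60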;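 also: rat C6 glioma line stably carrying human EP2 under a CMV promoter; the protocol text gives 20 µM as final concentration; 100% = response of wells given 1 µM PGE2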
Granule exo inh: LAMP-1 surface exposure blockers, TALL-104 cells – cell-based, flow cytometry, MLPCN library, primary screen. 360,000 compounds, 0.66% hits. AID 651702, 2012. TALL-104 LAMP-1 surface exposure; cells stimulated with thapsigargin and PMA. inhibition, % at 10 µM;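 active = inhibition above about 55%, limit read from the data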
T cell HTS: modulators of CD8 T cell-vesicle binding, primary screen, mouse 2C CD8+ T cells, flow cytometry | 2C CD8+ T cell-vesicle binding; stronger effect = lower value | response (vesicle binding), % at 7 µM | 330,000 compounds, 0.068% hits;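 active = response, share of CD8 T cells binding vesicles, and their 90th percentile fluorescence all below set limits, cut at about 80% in these data, passing the limit was not always enough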;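 also: values below 100% mean blocked vesicle binding to the CD8+ T cells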
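Incubation: binding step 1.5 h, 37 °C, antibody labelling 20 min, ice; system: murine 2C transgenic CD8+ T lymphocytes; technique: cytometric PE anti-B7-1 and Alexa647 anti-CD8 signals after 1% paraformaldehyde fixation; also added: QL9-charged Drosophila Ld/ICAM-1/B7-1 vesicles; control set: naked versus QL9-loaded vesicles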
MC4R barr conf: MC4R beta-arrestin agonists, retest, confirmation, cell-based, luminescence, U2OS; shares compounds with MC4R ag barr; U2OS MC4R beta-arrestin recruitment; scaled DMSO 0%, Melanotan II 100%; 2,400 compounds, 31% hits; activation, % at 8.9 µM; AID 602192, 2012;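 active = mean activation across replicates above the hit cutoff set in the earlier primary screen, cut at about 8% in these data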
MOR DOR agonist: agonists of MOR-DOR heterodimerization, counter-screen for MC4R biased agonist project, cell-based, luminescence; shares compounds with MC4R ag barr; U2OS PathHunter beta-arrestin, beta-gal luminescence; percent of deltorphin B response, DMSO zero; activation, % at 9.2 µM; 2,400 compounds, 5.8% hits; AID 602194, 2012;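 active = mean activation across replicates exceeds the hit threshold derived in the earlier primary screen, cut at about 18% in these data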;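 also: 100% = deltorphin B at 0.9 µM final and 0% = DMSO alone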
Target sequence (P35372 whole entry, looked up): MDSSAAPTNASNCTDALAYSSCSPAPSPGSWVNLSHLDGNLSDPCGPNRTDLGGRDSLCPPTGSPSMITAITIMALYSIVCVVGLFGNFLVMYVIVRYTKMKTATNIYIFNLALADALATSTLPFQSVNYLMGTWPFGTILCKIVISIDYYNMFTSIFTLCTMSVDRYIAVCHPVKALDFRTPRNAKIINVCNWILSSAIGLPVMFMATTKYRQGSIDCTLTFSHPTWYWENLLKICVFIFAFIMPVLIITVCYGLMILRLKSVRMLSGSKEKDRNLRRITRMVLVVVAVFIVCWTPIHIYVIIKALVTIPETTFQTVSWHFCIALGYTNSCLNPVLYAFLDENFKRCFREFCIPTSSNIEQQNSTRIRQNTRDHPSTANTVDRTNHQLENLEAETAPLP
Target sequence (P41143 whole entry, looked up): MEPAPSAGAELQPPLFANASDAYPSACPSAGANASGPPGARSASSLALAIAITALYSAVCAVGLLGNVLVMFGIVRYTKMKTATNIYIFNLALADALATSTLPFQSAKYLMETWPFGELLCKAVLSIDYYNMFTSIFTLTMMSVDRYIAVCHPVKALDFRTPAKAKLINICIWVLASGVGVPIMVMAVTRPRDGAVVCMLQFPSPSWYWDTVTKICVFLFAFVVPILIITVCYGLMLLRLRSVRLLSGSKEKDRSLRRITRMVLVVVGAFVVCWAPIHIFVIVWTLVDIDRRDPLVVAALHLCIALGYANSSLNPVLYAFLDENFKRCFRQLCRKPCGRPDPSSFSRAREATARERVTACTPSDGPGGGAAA
* hit, by the source's call; i = inactive; · = not tested or not shown. Compounds with a hit are over-represented: about 2.6% of the library has one in this group of screens.

SMILES | MC4R antagonist | MC4R ag barr | EP2 antag | EP2 mod | Granule exo inh | T cell HTS | MC4R barr conf | MOR DOR agonist
COc1ccc2c(Cl)c(C(=O)N/N=C/c3ccc4c(c3)OCO4)sc2c1 | -4 | 12* | 11 | -19 | -3 | 141 | 7 | 4
O=C(NCc1ccc(-c2csnn2)cc1)c1cc(Cl)cc(Cl)c1 | 2 | 13* | 12 | -3 | 8 | 619 | 2 | 4
Cc1ccc2sc(N(CCCN(C)C)C(=O)CN3C(=O)c4ccccc4C3=O)nc2c1C | -3 | 18* | 6 | -19 | 15 | 392 | 19* | 9
CC(CC(=O)Nc1ccc2c(c1)c(=O)n(C)n2-c1ccc2ccccc2c1)C(F)(F)F (stereo not drawn) | -22 | 9.7* | · | · | -3 | · | -2 | 5
NC(c1ccccc1)c1csc(NC(=O)Nc2ccccc2Oc2ccccc2)n1 (stereo not drawn) | -4 | 23* | · | · | 14 | · | 35* | 13
CC(=O)Nc1sc2c(c1C#N)CCCCC2 | 9 | -1 | 6 | -4 | -1 | 510 | · | ·
O=C(CSc1ccc(C(F)(F)F)cc1[N+](=O)[O-])Nc1ccc2ccccc2c1 | -1 | 11* | -1 | -7 | 3 | 254 | 8 | 6
Cc1ccnc(Nc2nc(-c3ccc(O)cc3O)cs2)c1 | 8 | 18* | · | · | 17 | 530 | 13* | 8
CCCCC(CC)Cn1c(N)c(C#N)c2nc3ccccc3nc21 (stereo not drawn) | -6 | 17* | 8 | -4 | 6 | 681 | 19* | 15
Cc1ccc(-c2cc(C(=O)NCc3ccco3)no2)cc1 | 16 | 1 | 11 | 5 | 1 | 412 | · | ·
CCCNC(=O)CN1N=C(C(C)(C)C)Cn2c(cc3ccccc32)C1=O | · | · | · | -110 | · | · | · | ·
O=C(Nc1ccc(Cl)cn1)c1cc2c(s1)-c1ccccc1OC2 | 7 | 9.8* | 10 | 25 | 3 | 152 | 8.3* | 3
CCOc1cc(CNC)ccc1OCC(=O)NC(C)(C)C | -3 | 1 | 16 | -21 | -11 | 220 | · | ·
COc1c(C(=O)Nc2ccc(Br)cn2)ccc2ccccc12 | -1 | 12* | · | · | -8 | 205 | 0 | 4
CC(C)(C)c1ccc(S(=O)(=O)NCCOCC(F)(F)C(F)F)cc1 | -4 | 13* | 5 | 23 | 1 | 350 | 1 | 13
CN(C)C(=O)c1cccc(-c2cnc3c(NC=O)cc(-c4ccccc4Cl)cn23)c1 | -18 | 9.8* | · | · | -2 | · | 8.9* | 3
CN1C(=S)SC(/[N+]([O-])=C\c2ccccc2)C1(C)C (stereo not drawn) | 1 | -3 | 11 | 12 | -1 | 190 | · | ·
O=C(/C=C/c1ccc(Cl)c([N+](=O)[O-])c1)Nc1ccc(NC(=O)c2ccco2)cc1 | 10 | 0 | 6 | 1 | -2 | · | · | ·
CCC[C@@H](CNC)NC[C@H](Cc1ccccc1)NCCCCc1ccccc1 | 4 | 0 | · | · | 1 | 643 | · | ·
COc1ccc(/C=C2\CCCC3C2=NN(C(=O)CSc2n[nH]c(N)n2)C3c2ccc(OC)cc2)cc1 (stereo not drawn) | 1 | -4 | 5 | 30 | 10 | 165 | · | ·
CCCN1C(=O)/C(=C/c2nc3ccccc3c(=O)[nH]2)c2ccccc21 | -5 | -2 | 7 | -1 | -1 | 396 | · | ·
Cc1cccc2c(N=Nc3ccccc3)c(O)[nH]c12 | -3 | 15* | · | · | -11 | 355 | 1 | 2
CC(C)(C)c1cc(-c2ccco2)c(C#N)c(SCC#N)n1 | 13 | 19* | 15 | 35 | -2 | 281 | 1 | 7
Cc1ccc(S(=O)(=O)N2CCCN(S(=O)(=O)c3ccc(C(F)(F)F)cc3)CC2)cc1 | -12 | 28* | 4 | 25 | 0 | 391 | 14* | 30*
c1ccc(CNc2nc(-c3cccnc3)nc3ccccc23)cc1 | 0 | -1 | · | · | 8 | 164 | · | ·
SMILES | MC4R antagonist | MC4R ag barr | EP2 antag | EP2 mod | Granule exo inh | T cell HTS | MC4R barr conf | MOR DOR agonist
COc1ccc(C(=O)Cn2nc(CNc3ccc(Br)cc3)[n+]3c2CCCCC3)cc1 | 7 | -3 | 7 | 13 | -2 | 110 | · | ·
Cc1cc(C)c(OCC(=O)Nc2cccc(NC(=O)c3ccco3)c2)c(Br)c1 | -2 | -1 | 13 | -28 | 0 | 254 | · | ·
COc1ccccc1CCNC(=O)C(=O)Nc1cc2c3c(c1)C(C)C(=O)N3CCC2 (stereo not drawn) | 12 | -3 | · | · | -3 | 219 | · | ·
O=C(NC(c1ccccc1)c1ccc2ccccc2n1)C1CCN(CCOc2ccc(Cl)cc2Cl)CC1 (stereo not drawn) | 13 | 39* | · | · | 19 | · | 18* | 7
Cc1ccsc1C(=O)OCC(=O)Nc1ccc(Cl)cc1C(F)(F)F | 16 | 1 | 5 | 4 | -12 | 238 | · | ·
CC(=O)Nc1cc(-c2cccnc2)cn2c(-c3ccc(F)cc3)cnc12 | 12 | 42* | · | · | -9 | · | 44* | 0
CC1(C)CC(C(CCN(Cc2ccccc2)C(=O)c2ccco2)c2ccc(F)cc2)CCO1 (stereo not drawn) | 9 | -1 | 2 | 42 | 0 | 414 | · | ·
CCOC(=O)CSc1nc2ccccc2c(=O)n1CC | -4 | -1 | 7 | 4 | -1 | 384 | · | ·
O=c1sc2ccccc2n1CCc1ccccc1 | · | · | 6 | 13 | · | · | · | ·
CC(SC(=S)N(C)Cc1cccs1)C(=O)O (stereo not drawn) | -1 | -1 | 10 | 13 | 1 | 182 | · | ·
O=[N+]([O-])c1cc(/C=N/O)ccc1SCc1ccccc1Cl | -13 | 18* | 6 | 18 | 2 | 216 | 6 | 6
Cn1c2ccccc2c2cnn(CC(=O)Nc3ccc(F)cc3F)c(=O)c21 | -3 | 16* | 6 | -31 | 1 | 110 | 1 | 3
O=C(/C=C/c1ccccc1)NC(=S)Nc1ccccc1 | 5 | 1 | · | · | 4 | 178 | · | ·

Screening data from PubChem BioAssay.
